The source of these data is ChEMBL document CHEMBL3351428, “Uralsaponins M-Y, antiviral triterpenoid saponins from the roots of Glycyrrhiza uralensis” (J Nat Prod, 2014).

The nature of series [1]: Antiviral activity against Influenza A virus A/WSN/33 (H1N1) infected in MDCK cells assessed as inhibition of virus-induced cell death after 36 hrs by CellTiter-Glo luminescent cell viability assay. It is filed as functional, cell-based, Influenza A virus (A/WSN/1933(H1N1)). In short, it runs like this:
(§1)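 MDCK cells in DMEM/10% FBS with penicillin-streptomycin, seeded 1 × 10^5/well 24 h before infection (37 °C, 5% CO2). Virus was grown in MDCK with 2 μg/mL TPCK-trypsin. Compound premixed with virus 15 min at room temperature, then added after medium removal. Read at 36 h postinfection by microscopy, confirmed by CellTiter-Glo. Inhibition % computed from luminescence relative to DMSO with/without virus. IC50 measured for significant inhibitors.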

Series [2] can be described thus: Antiviral activity against Influenza A virus A/WSN/33 (H1N1) infected in MDCK cells assessed as inhibition of virus-induced cell death at 100 uM after 36 hrs by CellTiter-Glo luminescent cell viability assay. It is filed as functional, Influenza A virus (A/WSN/1933(H1N1)). The method, boiled down:
as §1

Series [3] concerns Human immunodeficiency virus 1. As to the kind of experiment: Antiviral activity against VSV-G protein pseudotyped HIV1 infected in 293T cells assessed as inhibition of viral replication after 48 hrs by luciferase reporter assay. The series is classed as functional, organism-based. Conditions: Human immunodeficiency virus 1, HEK-293T. The method, boiled down:
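Pseudovirus was made by cotransfecting 293T cells with pNL-Luc-E and pHIT/G and harvesting filtered supernatant after 48 h. Capsid level was quantified by p24 ELISA. SupT1 cells were infected at MOI 1 with or without compound (efavirenz as positive control) at […] for 48 h. Luciferase read-out gave inhibition rate. Compounds above 50% at 100 μM were taken to IC50.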

Another series deals with MDCK. The series is described as follows: Cytotoxicity against MDCK cells assessed as reduction in cell viability at 100 uM after 36 hrs by CellTiter-Glo luminescent assay. The series is classed as cell-based, Canis lupus familiaris. Conditions: dog. The method, boiled down:
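Uninfected MDCK cells, grown in DMEM with 10% FBS, 100 U/mL penicillin and 100 μg/mL streptomycin, were incubated with compound for 36 h. Cytopathic effect was scored by microscopy and confirmed by CellTiter-Glo luminescent viability read-out.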
For orientation: ATP-based viability assays read luminescence as a measure of living cells.

Series [4] deals with Human immunodeficiency virus 1. As to the kind of experiment: Antiviral activity against VSV-G protein pseudotyped HIV1 infected in 293T cells assessed as inhibition of viral replication at 100 uM after 48 hrs by luciferase reporter assay. The series is classed as functional. Conditions: Human immunodeficiency virus 1, HEK-293T. A general note: In a reporter assay the amount or activity of a reporter protein is the signal.

In general, IC50 refers to the concentration that inhibits the measured activity by half. For orientation: inhibition means how much of the control response was suppressed. For `CCOC(=O)C1=C[C@@H](OC(CC)CC)[C@H](NC(C)=O)[C@@H](N)C1` [OSELTAMIVIR PHOSPHATE], the IC50 in series [1] is 45.6 µM. Besides, the inhibition at 100 µM in series [2] was 78%.
Consider `CC1(C)[C@@H](O)CC[C@]2(C)[C@H]3C(=O)C=C4[C@@H]5C[C@@](C)(C(=O)O)CC[C@]5(C)CC[C@@]4(C)[C@]3(C)CC[C@@H]12` [ENOXOLONE], for which the IC50 in series [3] amounted to 28.8 µM.
As for `C[C@@H]1O[C@@H](O[C@H]2[C@H](O[C@H]3[C@H](O[C@H]4CC[C@]5(C)[C@H]6C(=O)C=C7[C@@H]8C[C@@](C)(C(=O)O)[C@H](O)C[C@]8(C)CC[C@@]7(C)[C@]6(C)CC[C@H]5C4(C)C)O[C@H](C(=O)O)[C@@H](O)[C@@H]3O)O[C@H](CO)[C@@H](O)[C@@H]2O)[C@H](O)[C@H](O)[C@H]1O`, the Activity entry with MDCK is reported as “Non-toxic”. In addition, in series [1], the IC50 came out at 42.7 µM. Moreover, in series [2], the inhibition at 100 µM is 47.5%.
For `CC1(C)[C@@H](O[C@H]2O[C@H](C(=O)O)[C@@H](O)[C@H](O)[C@H]2O[C@@H]2OC[C@H](O)[C@H](O)[C@H]2O)CC[C@]2(C)[C@H]3C(=O)C=C4[C@@H]5C[C@@](C)(C(=O)O)CC[C@]5(C)CC[C@@]4(C)[C@]3(C)CC[C@@H]12`, the IC50 in series [3] was 85.1 µM. Also, the inhibition at 100 µM in series [4] was more than 50%.
Take `CC1(C)[C@@H](O[C@@H]2O[C@H](C(=O)O)[C@@H](O)[C@H](O)[C@H]2O[C@@H]2O[C@H](C(=O)O)[C@@H](O)[C@H](O)[C@H]2O)CC[C@]2(C)[C@H]3CC=C4[C@@H]5C[C@@](C)(C(=O)O)CC[C@]5(C)CC[C@@]4(C)[C@]3(C)CC[C@@H]12`: the 50% inhibitory concentration (IC50) in series [3] worked out at 83.2 µM. Besides, in series [4], the inhibition at 100 µM is more than 50%.
Consider `CC(=O)O[C@@H]1C[C@](C)(C=O)C[C@H]2C3=CC(=O)[C@@H]4[C@@]5(C)CC[C@H](O)C(C)(C)[C@@H]5CC[C@@]4(C)[C@]3(C)CC[C@@]12C`, for which the IC50 in series [3] was 69.2 µM. Also, the inhibition at 100 µM in series [4] was more than 50%.
As to `C[C@@H]1O[C@@H](O[C@@H]2CC(C)(C)C[C@H]3C4=CC(=O)[C@@H]5[C@@]6(C)CC[C@H](O[C@@H]7O[C@H](C(=O)O)[C@@H](O)[C@H](O)[C@H]7O[C@@H]7O[C@H](C(=O)O)[C@@H](O)[C@H](O)[C@H]7O)C(C)(C)[C@@H]6CC[C@@]5(C)[C@]4(C)CC[C@@]23C)[C@H](O)[C@H](O)[C@H]1O`, the Activity result with MDCK is “Non-toxic”. The IC50 in series [1] turned out to be 39.6 µM. Further, the inhibition at 100 µM in series [2] is 47.5%.
As for `CC1(C)[C@@H](O[C@@H]2O[C@H](CO)[C@@H](O)[C@H](O)[C@H]2O)CC[C@]2(C)[C@H]3C(=O)C=C4[C@@H]5C[C@@](C)(C(=O)O)CC[C@]5(C)CC[C@@]4(C)[C@]3(C)CC[C@@H]12`, the IC50 in series [3] amounted to 41.7 µM. The inhibition at 100 µM in series [4] was more than 50%.
For `CC1(C)[C@@H](O[C@@H]2O[C@H](C(=O)O)[C@@H](O)[C@H](O)[C@H]2O[C@@H]2O[C@H](C(=O)O)[C@@H](O)[C@H](O)[C@H]2O)CC[C@]2(C)[C@H]3C(=O)C=C4[C@@H]5C[C@]6(C)C[C@@H](OC6=O)[C@]5(C)CC[C@@]4(C)[C@]3(C)CC[C@@H]12` the same measures were 87.1 µM and more than 50%.
As to `CC(=O)O[C@@H]1C[C@](C)(C(=O)O)C[C@H]2C3=CC(=O)[C@@H]4[C@@]5(C)CC[C@H](O[C@H]6O[C@H](C(=O)O)[C@@H](O)[C@H](O)[C@H]6O[C@@H]6O[C@H](C(=O)O)[C@@H](O)[C@H](O)[C@H]6O)C(C)(C)[C@@H]5CC[C@@]4(C)[C@]3(C)CC[C@@]12C`, the results for the IC50 in series [3] and in series [1] were 29.5 µM and 49.1 µM, respectively. The Activity entry in the series with MDCK was “Non-toxic”. The inhibition at 100 µM in series [2] stood at 47.5%.
